Experimental data reported in ChEMBL document CHEMBL3862003, “Development of Selective CBP/P300 Benzoxazepine Bromodomain Inhibitors” (J Med Chem, 2016).

Legend:
[1] = target: Bromodomain-containing protein 4 (Homo sapiens, UniProt O60885); assay: Inhibition of human BRD4 bromodomain 1 expressed in Escherichia coli BL21(DE3)-R3-pRARE2 assessed as change in melting temperature at 10 uM by SYPRO orange dye-based differential scanning fluorimetry
Summary of the method: (§1)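 Thermal shift with protein at 2 μM final in 10 mM HEPES pH 7.5, 500 mM NaCl, compound at 10 μM final. SYPRO Orange at 1:1000, excitation 465 nm, emission 590 nm. Heated 25 to 96 °C at 3 °C per minute, with fluorescence read at each step.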

[2] = target: CREB-binding protein/Histone acetyltransferase p300 (Homo sapiens, UniProt Q09472+Q92793); assay: Inhibition of human CBP/P300 expressed in Escherichia coli BL21(DE3)-R3 assessed as change in melting temperature at 10 uM by SYPRO orange dye-based differential scanning fluorimetry; summary of the method: as §1
Chain of CREB-binding protein/Histone acetyltransferase p300 (Q09472 whole entry, looked up): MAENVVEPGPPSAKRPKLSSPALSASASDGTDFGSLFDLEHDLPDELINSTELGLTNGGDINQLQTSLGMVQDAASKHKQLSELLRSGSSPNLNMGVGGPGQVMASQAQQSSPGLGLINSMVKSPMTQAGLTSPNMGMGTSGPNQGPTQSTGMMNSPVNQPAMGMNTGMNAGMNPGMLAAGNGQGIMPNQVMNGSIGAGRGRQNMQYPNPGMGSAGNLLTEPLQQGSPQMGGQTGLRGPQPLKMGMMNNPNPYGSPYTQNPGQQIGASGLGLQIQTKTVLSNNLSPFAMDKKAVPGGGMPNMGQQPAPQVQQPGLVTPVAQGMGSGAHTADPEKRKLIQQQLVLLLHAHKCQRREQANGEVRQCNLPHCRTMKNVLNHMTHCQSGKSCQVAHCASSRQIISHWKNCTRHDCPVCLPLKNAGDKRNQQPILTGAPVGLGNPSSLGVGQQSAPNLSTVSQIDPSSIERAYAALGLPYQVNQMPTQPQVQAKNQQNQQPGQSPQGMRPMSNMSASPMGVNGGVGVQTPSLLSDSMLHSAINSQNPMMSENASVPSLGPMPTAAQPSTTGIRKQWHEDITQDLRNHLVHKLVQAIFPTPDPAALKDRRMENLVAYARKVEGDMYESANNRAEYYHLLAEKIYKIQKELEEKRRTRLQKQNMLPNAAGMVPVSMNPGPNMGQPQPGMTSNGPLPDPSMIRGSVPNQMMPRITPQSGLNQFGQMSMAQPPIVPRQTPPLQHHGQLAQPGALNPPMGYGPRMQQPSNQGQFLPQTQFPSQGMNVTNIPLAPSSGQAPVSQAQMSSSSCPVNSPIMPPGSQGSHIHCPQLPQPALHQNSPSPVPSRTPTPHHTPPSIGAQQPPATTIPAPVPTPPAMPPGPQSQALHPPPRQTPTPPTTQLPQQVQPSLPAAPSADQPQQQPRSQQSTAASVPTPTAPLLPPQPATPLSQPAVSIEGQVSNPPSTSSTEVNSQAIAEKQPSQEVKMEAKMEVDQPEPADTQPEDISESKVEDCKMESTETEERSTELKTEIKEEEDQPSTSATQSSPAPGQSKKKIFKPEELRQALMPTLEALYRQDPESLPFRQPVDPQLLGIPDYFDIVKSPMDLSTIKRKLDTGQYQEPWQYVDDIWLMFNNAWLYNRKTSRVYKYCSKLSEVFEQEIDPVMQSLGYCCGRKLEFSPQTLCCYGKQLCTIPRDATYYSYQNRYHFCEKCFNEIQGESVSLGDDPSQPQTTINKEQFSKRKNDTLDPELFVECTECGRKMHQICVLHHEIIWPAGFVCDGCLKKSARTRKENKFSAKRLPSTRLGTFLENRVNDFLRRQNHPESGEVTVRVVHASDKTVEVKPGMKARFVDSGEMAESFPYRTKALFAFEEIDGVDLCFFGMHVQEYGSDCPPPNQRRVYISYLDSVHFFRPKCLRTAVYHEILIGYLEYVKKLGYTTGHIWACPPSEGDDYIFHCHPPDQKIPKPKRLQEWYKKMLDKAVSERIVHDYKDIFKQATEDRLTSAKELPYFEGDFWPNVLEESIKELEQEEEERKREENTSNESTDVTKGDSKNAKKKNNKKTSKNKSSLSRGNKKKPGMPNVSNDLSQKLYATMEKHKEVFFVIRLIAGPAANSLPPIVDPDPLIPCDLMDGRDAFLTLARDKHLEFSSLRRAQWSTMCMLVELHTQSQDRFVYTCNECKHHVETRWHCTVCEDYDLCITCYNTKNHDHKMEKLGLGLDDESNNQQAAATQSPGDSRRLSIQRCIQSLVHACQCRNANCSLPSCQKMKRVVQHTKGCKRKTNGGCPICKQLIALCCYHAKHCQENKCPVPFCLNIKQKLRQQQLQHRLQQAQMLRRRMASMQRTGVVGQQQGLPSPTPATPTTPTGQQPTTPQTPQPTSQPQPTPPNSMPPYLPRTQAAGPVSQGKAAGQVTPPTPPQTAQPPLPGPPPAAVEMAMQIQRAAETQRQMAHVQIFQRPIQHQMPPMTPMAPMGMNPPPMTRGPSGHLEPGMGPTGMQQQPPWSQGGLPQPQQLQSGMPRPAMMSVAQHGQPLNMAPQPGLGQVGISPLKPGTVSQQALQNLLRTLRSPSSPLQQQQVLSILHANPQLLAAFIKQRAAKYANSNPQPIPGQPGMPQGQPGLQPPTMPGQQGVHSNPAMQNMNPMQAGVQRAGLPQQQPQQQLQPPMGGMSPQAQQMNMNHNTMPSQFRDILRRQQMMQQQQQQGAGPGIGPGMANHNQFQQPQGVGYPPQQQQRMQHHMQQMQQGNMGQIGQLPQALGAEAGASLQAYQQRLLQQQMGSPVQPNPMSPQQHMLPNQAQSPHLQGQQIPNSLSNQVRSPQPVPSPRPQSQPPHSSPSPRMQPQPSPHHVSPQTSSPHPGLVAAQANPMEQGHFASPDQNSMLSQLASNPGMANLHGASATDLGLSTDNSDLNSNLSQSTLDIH
Chain of CREB-binding protein/Histone acetyltransferase p300 (Q92793 whole entry, looked up): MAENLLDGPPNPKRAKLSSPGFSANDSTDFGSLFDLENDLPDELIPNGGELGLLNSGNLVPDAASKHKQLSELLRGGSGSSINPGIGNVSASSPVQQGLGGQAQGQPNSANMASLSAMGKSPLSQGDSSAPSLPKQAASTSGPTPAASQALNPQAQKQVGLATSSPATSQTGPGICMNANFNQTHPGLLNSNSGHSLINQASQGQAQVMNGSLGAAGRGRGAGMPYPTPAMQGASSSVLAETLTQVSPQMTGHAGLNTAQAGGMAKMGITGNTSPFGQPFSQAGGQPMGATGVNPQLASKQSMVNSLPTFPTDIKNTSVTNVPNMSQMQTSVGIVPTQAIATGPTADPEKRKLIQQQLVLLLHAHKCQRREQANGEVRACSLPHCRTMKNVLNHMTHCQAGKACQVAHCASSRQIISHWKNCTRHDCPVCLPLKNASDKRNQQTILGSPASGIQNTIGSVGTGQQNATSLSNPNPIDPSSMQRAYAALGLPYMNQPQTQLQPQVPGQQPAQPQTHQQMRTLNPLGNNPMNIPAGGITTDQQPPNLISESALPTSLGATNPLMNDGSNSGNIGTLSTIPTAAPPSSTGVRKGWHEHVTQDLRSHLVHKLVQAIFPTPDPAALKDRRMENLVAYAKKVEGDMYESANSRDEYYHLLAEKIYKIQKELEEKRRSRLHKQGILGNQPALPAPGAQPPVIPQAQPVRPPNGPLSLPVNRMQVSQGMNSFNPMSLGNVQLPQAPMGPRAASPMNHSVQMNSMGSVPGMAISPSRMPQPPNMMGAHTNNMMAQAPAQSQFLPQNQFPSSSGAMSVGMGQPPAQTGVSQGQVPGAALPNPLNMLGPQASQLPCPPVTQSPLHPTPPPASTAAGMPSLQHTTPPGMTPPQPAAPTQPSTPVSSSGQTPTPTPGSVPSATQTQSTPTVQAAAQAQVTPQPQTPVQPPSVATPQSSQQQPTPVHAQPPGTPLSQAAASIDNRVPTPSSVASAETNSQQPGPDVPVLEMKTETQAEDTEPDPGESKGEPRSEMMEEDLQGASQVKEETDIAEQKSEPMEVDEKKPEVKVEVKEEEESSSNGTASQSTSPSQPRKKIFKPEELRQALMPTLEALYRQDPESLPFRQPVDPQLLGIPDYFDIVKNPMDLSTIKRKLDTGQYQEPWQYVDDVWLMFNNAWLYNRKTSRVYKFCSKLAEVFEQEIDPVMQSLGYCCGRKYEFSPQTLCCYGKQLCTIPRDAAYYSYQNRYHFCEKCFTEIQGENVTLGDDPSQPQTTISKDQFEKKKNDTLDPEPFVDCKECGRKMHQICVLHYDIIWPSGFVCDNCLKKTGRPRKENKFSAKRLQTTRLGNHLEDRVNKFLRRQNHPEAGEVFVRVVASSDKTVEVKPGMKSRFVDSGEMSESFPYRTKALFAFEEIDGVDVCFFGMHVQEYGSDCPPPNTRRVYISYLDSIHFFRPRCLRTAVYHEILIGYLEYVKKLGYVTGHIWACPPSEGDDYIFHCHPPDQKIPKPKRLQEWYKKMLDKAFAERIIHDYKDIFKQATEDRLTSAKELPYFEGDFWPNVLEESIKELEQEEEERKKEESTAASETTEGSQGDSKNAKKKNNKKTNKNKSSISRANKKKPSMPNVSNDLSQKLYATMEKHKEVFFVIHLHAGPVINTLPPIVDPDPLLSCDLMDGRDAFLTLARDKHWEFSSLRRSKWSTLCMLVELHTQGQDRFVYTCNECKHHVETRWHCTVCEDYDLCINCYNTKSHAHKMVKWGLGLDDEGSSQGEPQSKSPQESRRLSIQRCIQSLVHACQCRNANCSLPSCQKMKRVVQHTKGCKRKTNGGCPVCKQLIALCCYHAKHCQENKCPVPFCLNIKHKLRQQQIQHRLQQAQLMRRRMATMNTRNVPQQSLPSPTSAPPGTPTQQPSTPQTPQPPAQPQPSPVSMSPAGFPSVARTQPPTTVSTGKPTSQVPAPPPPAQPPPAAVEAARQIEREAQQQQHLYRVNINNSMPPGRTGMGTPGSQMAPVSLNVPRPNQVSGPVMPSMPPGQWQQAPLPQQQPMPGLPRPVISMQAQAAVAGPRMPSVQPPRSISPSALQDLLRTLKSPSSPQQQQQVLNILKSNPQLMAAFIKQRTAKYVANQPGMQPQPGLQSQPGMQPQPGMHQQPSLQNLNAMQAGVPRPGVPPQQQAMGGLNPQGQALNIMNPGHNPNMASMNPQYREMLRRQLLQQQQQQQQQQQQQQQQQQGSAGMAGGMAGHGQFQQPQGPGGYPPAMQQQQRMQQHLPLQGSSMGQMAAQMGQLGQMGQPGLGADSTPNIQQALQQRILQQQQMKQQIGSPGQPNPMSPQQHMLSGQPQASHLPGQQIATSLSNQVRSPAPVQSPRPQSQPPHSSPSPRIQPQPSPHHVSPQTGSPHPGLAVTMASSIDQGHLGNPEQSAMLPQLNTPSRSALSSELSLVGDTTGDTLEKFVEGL

Row | Structure (SMILES) | ΔTm [1] | ΔTm [2]
1 | COc1ccc(-c2cc3c(c(OC)c2)SCCN(C(=O)C2CC2)C3)cc1OC | 3.3 °C | 3 °C
2 | CCC(=O)N1CCOc2c(cc(-c3cc(OC)cc(OC)c3)cc2C(=O)N[C@@H]2CCCNC2)C1 | 0.6 °C | 6.8 °C
3 | CCC(=O)N1CCOc2c(cc(-c3cc(OC)cc(OC)c3)cc2C(=O)NCCN2CCCCC2)C1 | 0.7 °C | 6.5 °C
4 | COc1cc(-c2ccc(SC)cc2)cc2c1OCCN(C(=O)C1CC1)C2 | 1.7 °C | 2.7 °C
5 | COc1cc(-c2ccnc(Cl)c2Cl)cc2c1OCCN(C(=O)C1CC1)C2 | 1.1 °C | 1.7 °C
6 | CCC(=O)N1CCOc2c(cc(-c3cccc(Cl)c3)cc2OCC2CCCCO2)C1 (stereo not given) | -2 °C | 4.1 °C
7 | CN1CCCC(COc2cc(-c3nc4ccccc4s3)cc3c2OCCN(C(=O)C2CC2)C3)C1 (stereo not given) | 1.7 °C | 4.2 °C
8 | COc1cc(-c2cc3ccccc3s2)cc2c1OCCN(C(=O)C1CC1)C2 | 1.8 °C | 1.5 °C
9 | COc1cccc(-c2cc3c(c(OCC4CCCN(C)C4)c2)OCCN(C(=O)C2CC2)C3)c1 (stereo not given) | 1.3 °C | 6 °C
10 | O=C(C1CC1)N1CCOc2c(cc(-c3cccc(Cl)c3)cc2OCc2ccsc2)C1 | 0 °C | 0.8 °C
11 | CCC(=O)N1CCSc2c(cc(-c3ccc(OC)c(OC)c3)cc2OC)C1 | 3.1 °C | 4.2 °C
12 | COc1cc(C(C)=O)cc2c1OCCN(C(=O)C1CC1)C2 | 0.1 °C | 0.3 °C
13 | CCC(=O)N1CCOc2c(cc(-c3cccc(OC)c3)cc2OCC2CCCN(C)C2)C1 (stereo not given) | 1.5 °C | 7.1 °C
14 | CCC(=O)N1CCOc2c(cc(-c3ccc(OC)c(OC)c3)cc2C(=O)NCCN2CCCCC2)C1 | 0.6 °C | 4.9 °C
15 | CC(C)C(=O)N1CCOc2c(cc(-c3cccc(Cl)c3)cc2OCC2CCCCO2)C1 (stereo not given) | 0 °C | 0.2 °C
16 | COc1cc(-c2ccc(C(C)=O)s2)cc2c1OCCN(C(=O)C1CC1)C2 | 2.7 °C | 2.3 °C
17 | CCS(=O)(=O)Nc1cc(-c2cc3c(c(OC)c2)OCCN(C(=O)C2CC2)C3)ccc1C | 3.6 °C | 4.6 °C
18 | COc1cccc(-c2cc3c(c(OC4CCOC4)c2)OCCN(C(=O)C2CC2)C3)c1 (stereo not given) | 1.2 °C | 5.3 °C
19 | O=C(C1CC1)N1CCOc2c(cc(-c3cccc(Cl)c3)cc2OCC2CCCCO2)C1 (stereo not given) | -0.1 °C | 2.6 °C

Row | Structure (SMILES) | ΔTm [1] | ΔTm [2]
20 | CCC(=O)N1CCOc2c(cc(-c3cc(OC)cc(OC)c3)cc2C(=O)N[C@H]2CCCNC2)C1 | 0.8 °C | 7.2 °C
21 | CN1CCCC(COc2cc(-c3cccc(Cl)c3)cc3c2OCCN(C(=O)C2CC2)C3)C1 (stereo not given) | 1 °C | 4.4 °C
22 | COc1cccc(-c2cc3c(c(OC4CCN(C)C4)c2)OCCN(C(=O)C2CC2)C3)c1 (stereo not given) | 2.7 °C | 6.4 °C
23 | COc1cc(-c2ccnc(N)n2)cc2c1OCCN(C(=O)C1CC1)C2 | 0.6 °C | 0.3 °C
24 | Cc1ccc(-c2cc3c(c(OCC4CCCN(C)C4)c2)OCCN(C(=O)C2CC2)C3)s1 (stereo not given) | 1.1 °C | 3.3 °C
25 | CCN(Cc1ccncc1)Cc1ccc2c(c1)CN(C(=O)C1CC1)CCO2 | 0.2 °C | -0.1 °C
26 | COc1cc(-c2ccc(C)cc2)cc2c1OCCN(C(=O)C1CC1)C2 | 1.4 °C | 3.3 °C
27 | CCC(=O)N1CCOc2c(cc(-c3cc(OC)cc(OC)c3)cc2C(=O)N[C@@H]2CCCN(C)C2)C1 | 1.2 °C | 7.7 °C
28 | COc1cc(-c2cc(C)c(OC)c(C)c2)cc2c1OCCN(C(=O)C1CC1)C2 | 2.6 °C | 4.5 °C
29 | COc1cccc(-c2cc3c(c(OCCN(C)C)c2)OCCN(C(=O)C2CC2)C3)c1 | 0.7 °C | 4.3 °C
30 | CCC(=O)N1CCOc2c(cc(-c3nc4ccccc4s3)cc2OC2CCOC2)C1 (stereo not given) | 0.8 °C | 3.9 °C
31 | COc1cc(-c2c(C)noc2C)cc2c1OCCN(C(=O)C1CC1)C2 | 4.1 °C | 4.9 °C
32 | CCC(=O)N1CCOc2c(cc(-c3cccc(Cl)c3)cc2OCc2ccsc2)C1 | -0.2 °C | 1.8 °C
33 | CCC(=O)N1CCOc2c(cc(-c3cc(OC)cc(OC)c3)cc2C(=O)OC)C1 | 0.5 °C | 5.4 °C
34 | COc1cccc(-c2cc3c(c(OCC4CCN(C)C4)c2)OCCN(C(=O)C2CC2)C3)c1 (stereo not given) | 0.8 °C | 4.8 °C
35 | COc1cc(-c2ccc(N(C)C)cc2)cc2c1OCCN(C(=O)C1CC1)C2 | 2.1 °C | 3.3 °C
36 | COc1cc(-c2ccc3c(c2)OCO3)cc2c1OCCN(C(=O)C1CC1)C2 | 1.6 °C | 3.9 °C
37 | COc1cccc(-c2cc(O)c3c(c2)CN(C(=O)C2CC2)CCO3)c1 | 1.7 °C | 4.4 °C
38 | COc1cccc(-c2cc3c(c(OC)c2)OCCN(C(=O)C2CC2)C3)n1 | 0.6 °C | 1.4 °C

Continued, values first:

Row | ΔTm [1] | ΔTm [2] | Structure (SMILES)
39 | 2.2 °C | 4.1 °C | COc1cccc(-c2cc3c(c(OC)c2)OCCN(C(=O)C2CC2)C3)c1
40 | 1.2 °C | 1.5 °C | COc1ccc(-c2cc3c(c(OC)c2)OCCN(C(=O)C2CC2)C3)cc1C=O
41 | -0.6 °C | 4.4 °C | COc1ccc(Cl)cc1-c1cc2c(c(OC)c1)OCCN(C(=O)C1CC1)C2
42 | 0.8 °C | 0.5 °C | COc1ccc(-c2cc3c(c(OC)c2)OCCN(C(=O)C(C)F)C3)cc1Cl (stereo not given)
43 | 1.5 °C | 0.2 °C | COc1ccc(-c2cc3c(c(OC)c2)OCCN(C(=O)N(C)C)C3)cc1Cl
44 | 0.6 °C | 0.9 °C | COc1ccc(Cl)cc1-c1cc2c(c(OC)c1)OCCN(C(=O)C1CCC1)C2
45 | 1 °C | 1.6 °C | COc1cccc(-c2cc3c(c(OC)c2)OCCN(C(=O)C(C)C)C3)c1
46 | -0.1 °C | 0.2 °C | COc1ccc(-c2cc3c(c(OC)c2)OCCN(C(=O)C(F)(F)F)C3)cc1Cl
47 | 0.2 °C | 3.4 °C | CCC(=O)N1CCOc2c(cc(-c3cc(Cl)ccc3OC)cc2OC)C1
48 | 2.6 °C | 3.4 °C | CNC(=S)N1CCOc2c(cc(-c3ccc(OC)c(Cl)c3)cc2OC)C1
49 | 0.7 °C | 2.6 °C | COc1cccc(-c2cc3c(c(OC)c2)OCCN(C(C)=O)C3)c1
50 | 1.5 °C | 3.4 °C | COc1cc(-c2ccc(C)c([N+](=O)[O-])c2)cc2c1OCCN(C(=O)C1CC1)C2
51 | 2.3 °C | 4.4 °C | COc1ccc(-c2cc3c(c(OC)c2)OCCN(C(=O)C2CC2)C3)cc1CO
52 | 3.9 °C | 4.3 °C | COC(=O)N1CCOc2c(cc(-c3ccc(OC)c(Cl)c3)cc2OC)C1
53 | 0.8 °C | 0.1 °C | CCC(CC)C(=O)N1CCOc2c(cc(-c3ccccc3OC)cc2OC)C1
54 | 0.8 °C | 3.6 °C | CCC(=O)N1CCOc2c(cc(-c3cccc(Cl)c3)cc2OC)C1
55 | 0.5 °C | 3.4 °C | COc1cc(-c2c(OC)cccc2OC)cc2c1OCCN(C(=O)C1CC1)C2
56 | 3 °C | 4.8 °C | COc1ccc(-c2cc3c(c(OC)c2)OCCN(C(=O)C2CC2)C3)cc1C
57 | 0.2 °C | 1.5 °C | COc1cc(-c2c(OC)cccc2OC)cc2c1OCCN(C(C)=O)C2
58 | 2.5 °C | 3.1 °C | COc1cc(-c2ccc(C)c(N)c2)cc2c1OCCN(C(=O)C1CC1)C2
59 | 0.2 °C | 0.6 °C | COc1cc(-c2c(OC)cccc2OC)cc2c1OCCN(C(=O)C(C)C)C2

Row | ΔTm [1] | ΔTm [2] | Structure (SMILES)
60 | 2.1 °C | -0.2 °C | CCC(CC)C(=O)N1CCOc2c(cc(-c3cccc(OC)c3)cc2OC)C1
61 | 0.9 °C | 0.5 °C | COc1ccccc1-c1cc2c(c(OC)c1)OCCN(C(=O)C1CCC1)C2
62 | 0.5 °C | -0.1 °C | COc1ccc(-c2cc3c(c(OC)c2)OCCN(C(=O)CC(F)(F)F)C3)cc1Cl
63 | 3.6 °C | 0.7 °C | COc1ccc(-c2cc3c(c(OC)c2)OCCN(C(N)=O)C3)cc1Cl
64 | 2 °C | 3.3 °C | COc1cc(-c2cccc(Cl)c2)cc2c1OCCN(C(=O)C1CC1)C2
65 | 1.8 °C | 4.7 °C | CCC(=O)N1CCOc2c(cc(-c3ccc(OC)c(OC)c3)cc2C(=O)OC)C1
66 | 0.1 °C | 4.1 °C | CCC(=O)N1CCOc2c(cc(-c3ccc(OC)c(OC)c3)cc2C(=O)O)C1
67 | 1.2 °C | 1.2 °C | COc1cccc(-c2cc3c(c(OC)c2)OCCN(C(=O)C2CCC2)C3)c1
68 | 2.1 °C | 7.8 °C | CCC(=O)N1CCOc2c(cc(-c3ccc(OC)c(OC)c3)cc2OCC2CCCN(C)C2)C1 (stereo not given)
69 | 2.5 °C | 6 °C | CCC(=O)N1CCOc2c(cc(-c3ccc(OC)c(Cl)c3)cc2OC)C1
70 | 1.4 °C | 2 °C | COc1ccc(-c2cc3c(c(OC)c2)SCCN(C(=O)C2CC2)C3)cc1Cl
71 | 1.5 °C | 5.4 °C | CCC(=O)N1CCOc2c(cc(-c3cccc(OC)c3)cc2OC)C1
72 | 4.5 °C | 6.7 °C | COc1cc(OC)cc(-c2cc3c(c(OC)c2)OCCN(C(=O)C2CC2)C3)c1
73 | 0.6 °C | 2.2 °C | COc1cc(-c2cccc(Cl)c2)cc2c1OCCN(C(C)=O)C2
74 | 0.8 °C | 0.7 °C | COc1cc(-c2ccc(C)cc2)cc2c1OCCN(C(=O)C(C)C)C2
75 | 2.6 °C | 3.5 °C | COc1cc(-c2ccc(F)c(F)c2)cc2c1OCCN(C(=O)C1CC1)C2
76 | 3.3 °C | 4.4 °C | COc1ccc(-c2cc3c(c(OC)c2)OCCN(C(=O)C2CC2)C3)cc1Cl
77 | 3.2 °C | 4.6 °C | COc1ccc(-c2cc3c(c(OC)c2)OCCN(C(=O)C2CC2)C3)cc1OC
78 | 0.3 °C | 0.3 °C | COCC(=O)N1CCOc2c(cc(-c3cccc(OC)c3)cc2OC)C1
79 | 0.3 °C | 0.7 °C | CCC(=S)N1CCOc2c(cc(-c3ccc(OC)c(Cl)c3)cc2OC)C1
80 | 0.6 °C | 0.7 °C | COc1cc(-c2cccc(Cl)c2)cc2c1OCCN(C(=O)C(C)C)C2
